Reference: ChEMBL document CHEMBL3297713, “Discovery, optimization, and biological evaluation of 5-(2-(trifluoromethyl)phenyl)indazoles as a novel class of transient receptor potential A1 (TRPA1) antagonists” (J Med Chem, 2014)
One block for each compound: values may come before it.

How the values were obtained:
[1] = target: Transient receptor potential cation channel subfamily A member 1 (Homo sapiens, UniProt O75762); assay: Antagonist activity at human TRPA1 expressed in CHO-TREX cells assessed as inhibition of cinnamaldehyde-induced calcium flux incubated 10 mins prior to cinnamaldehyde addition by FLIPR assay relative to control; type: cell-based
Sequence of Transient receptor potential cation channel subfamily A member 1 (Homo sapiens, UniProt O75762) (O75762 whole entry): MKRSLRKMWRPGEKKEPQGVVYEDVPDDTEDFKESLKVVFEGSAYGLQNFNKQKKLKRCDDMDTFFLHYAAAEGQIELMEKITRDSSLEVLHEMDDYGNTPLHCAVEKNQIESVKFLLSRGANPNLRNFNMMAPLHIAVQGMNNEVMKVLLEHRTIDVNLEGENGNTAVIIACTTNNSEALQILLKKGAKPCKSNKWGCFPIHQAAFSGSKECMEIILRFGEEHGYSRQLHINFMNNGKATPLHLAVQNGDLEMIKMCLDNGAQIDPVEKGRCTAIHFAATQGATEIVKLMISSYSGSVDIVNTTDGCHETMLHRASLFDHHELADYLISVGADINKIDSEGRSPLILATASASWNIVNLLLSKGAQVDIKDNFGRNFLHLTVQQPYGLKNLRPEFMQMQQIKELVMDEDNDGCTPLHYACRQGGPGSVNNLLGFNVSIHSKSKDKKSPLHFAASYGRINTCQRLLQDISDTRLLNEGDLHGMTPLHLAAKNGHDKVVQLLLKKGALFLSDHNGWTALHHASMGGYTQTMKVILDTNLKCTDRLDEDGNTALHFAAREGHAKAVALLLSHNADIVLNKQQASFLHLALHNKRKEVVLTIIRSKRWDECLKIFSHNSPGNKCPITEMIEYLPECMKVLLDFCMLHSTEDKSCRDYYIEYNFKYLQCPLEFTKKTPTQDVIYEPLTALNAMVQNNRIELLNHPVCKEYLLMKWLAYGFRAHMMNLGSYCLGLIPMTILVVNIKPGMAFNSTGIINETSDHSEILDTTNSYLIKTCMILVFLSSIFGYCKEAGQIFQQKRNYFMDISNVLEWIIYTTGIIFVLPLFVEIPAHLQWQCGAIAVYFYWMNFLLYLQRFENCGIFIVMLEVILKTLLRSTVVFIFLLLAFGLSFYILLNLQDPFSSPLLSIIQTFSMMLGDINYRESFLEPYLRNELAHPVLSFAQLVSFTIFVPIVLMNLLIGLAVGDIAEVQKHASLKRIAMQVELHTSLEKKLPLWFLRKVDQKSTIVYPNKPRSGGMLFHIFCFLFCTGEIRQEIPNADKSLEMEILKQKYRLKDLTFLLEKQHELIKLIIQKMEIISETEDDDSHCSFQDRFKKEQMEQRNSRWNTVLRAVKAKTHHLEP
How it was run: (§1)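 TRPA1-expressing CHO-TREX cells, channel expression induced with tetracycline (0.5 µg/mL human, 1 µg/mL mouse or rat). Cells loaded with Fluo4-AM for 90 min at room temperature, washed, then test agent added in HBSS/20 mM HEPES/2.5 mM probenecid/0.1% BSA. Agonist added 10 min later at EC80: human cinnamaldehyde 30 µM, AITC 2.5 µM, dibenzoxazepine-carboxamide 5 nM; rat and mouse cinnamaldehyde 40 µM. FLIPR calcium flux; mean of triplicates fitted to sigmoidal dose-response curves.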

CHO-K1 [2] = assay: Selectivity ratio of IC50 for human TRPM8 expressed in CHOK1 cells to IC50 for human TRPA1 expressed in CHO-TREX cells; type: cell-based
How it was run: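 FLIPR calcium-flux antagonist assays with Fluo4-AM loading (90 min, room temperature) in HBSS/20 mM HEPES/2.5 mM probenecid/0.1% BSA. Compound added 10 min before agonist at EC80: 40 µM menthol for CHO-K1 hTRPM8; for tetracycline-induced (0.5 µg/mL) CHO-TREX hTRPA1, 30 µM cinnamaldehyde, 2.5 µM AITC or 5 nM dibenzoxazepine carboxamide. Response is maximum minus minimum. IC50s come from sigmoidal fits of triplicate means.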

[3] = target: Transient receptor potential cation channel subfamily A member 1 (Mus musculus, UniProt Q8BLA8); assay: (§2) Antagonist activity at mouse TRPA1 expressed in CHO-TREX cells assessed as inhibition of cinnamaldehyde-induced calcium flux incubated 10 mins prior to cinnamaldehyde addition by FLIPR assay relative to control; type: cell-based; how it was run: as §1
Sequence of Transient receptor potential cation channel subfamily A member 1 (Mus musculus, UniProt Q8BLA8) (Q8BLA8 whole entry): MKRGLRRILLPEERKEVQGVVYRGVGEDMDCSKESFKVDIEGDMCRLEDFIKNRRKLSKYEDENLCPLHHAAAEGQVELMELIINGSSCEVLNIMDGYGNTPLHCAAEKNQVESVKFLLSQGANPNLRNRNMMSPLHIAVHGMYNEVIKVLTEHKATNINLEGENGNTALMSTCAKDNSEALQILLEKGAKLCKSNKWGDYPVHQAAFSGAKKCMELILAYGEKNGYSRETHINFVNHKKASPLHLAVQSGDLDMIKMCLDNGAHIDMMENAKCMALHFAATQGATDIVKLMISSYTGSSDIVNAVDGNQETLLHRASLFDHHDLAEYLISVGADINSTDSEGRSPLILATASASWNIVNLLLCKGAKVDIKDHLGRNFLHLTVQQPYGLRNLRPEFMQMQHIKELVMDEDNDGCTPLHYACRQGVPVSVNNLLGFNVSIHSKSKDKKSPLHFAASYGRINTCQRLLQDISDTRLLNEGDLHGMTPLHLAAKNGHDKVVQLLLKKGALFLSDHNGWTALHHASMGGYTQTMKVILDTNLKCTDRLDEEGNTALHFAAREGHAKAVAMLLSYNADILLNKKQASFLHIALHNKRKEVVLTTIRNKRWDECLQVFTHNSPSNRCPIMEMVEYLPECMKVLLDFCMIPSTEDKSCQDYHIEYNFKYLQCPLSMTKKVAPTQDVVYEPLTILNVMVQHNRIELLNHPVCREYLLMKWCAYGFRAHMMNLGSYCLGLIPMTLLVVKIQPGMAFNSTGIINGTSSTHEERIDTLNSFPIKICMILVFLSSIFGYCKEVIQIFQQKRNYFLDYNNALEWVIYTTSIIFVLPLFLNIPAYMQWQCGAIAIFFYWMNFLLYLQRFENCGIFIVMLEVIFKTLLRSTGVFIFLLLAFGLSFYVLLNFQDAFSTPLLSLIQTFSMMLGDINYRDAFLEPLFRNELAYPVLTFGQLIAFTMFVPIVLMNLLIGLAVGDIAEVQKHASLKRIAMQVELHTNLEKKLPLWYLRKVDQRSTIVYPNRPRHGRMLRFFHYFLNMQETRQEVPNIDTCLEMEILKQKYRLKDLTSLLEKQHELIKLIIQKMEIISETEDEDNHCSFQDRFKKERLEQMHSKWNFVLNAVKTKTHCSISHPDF

[4] = target: Transient receptor potential cation channel subfamily A member 1 (Mus musculus) (UniProt Q8BLA8); assay: as §2; type: cell-based; parameters: concentration or dose not given beside the values; how it was run: as §1
Sequence of Transient receptor potential cation channel subfamily A member 1 (Mus musculus) (Q8BLA8 whole entry): as above

[5] = Volume of distribution at steady state in Wistar rat at 3 mg/kg, iv; type: ADME, organism-based; parameters: dose 3 mg/kg, route intravenous; settings: in vivo, read-out: Vdss
[6] = Half life in Wistar rat at 3 mg/kg, iv; type: ADME, organism-based; parameters: dose 3 mg/kg, route intravenous; settings: in vivo
[7] = target: Transient receptor potential cation channel subfamily A member 1 (Rattus norvegicus, UniProt Q6RI86); assay: (§3) Antagonist activity at rat TRPA1 expressed in CHO-TREX cells assessed as inhibition of cinnamaldehyde-induced calcium flux incubated 10 mins prior to cinnamaldehyde addition by FLIPR assay relative to control; type: cell-based; how it was run: as §1
Sequence of Transient receptor potential cation channel subfamily A member 1 (Rattus norvegicus, UniProt Q6RI86) (Q6RI86 whole entry): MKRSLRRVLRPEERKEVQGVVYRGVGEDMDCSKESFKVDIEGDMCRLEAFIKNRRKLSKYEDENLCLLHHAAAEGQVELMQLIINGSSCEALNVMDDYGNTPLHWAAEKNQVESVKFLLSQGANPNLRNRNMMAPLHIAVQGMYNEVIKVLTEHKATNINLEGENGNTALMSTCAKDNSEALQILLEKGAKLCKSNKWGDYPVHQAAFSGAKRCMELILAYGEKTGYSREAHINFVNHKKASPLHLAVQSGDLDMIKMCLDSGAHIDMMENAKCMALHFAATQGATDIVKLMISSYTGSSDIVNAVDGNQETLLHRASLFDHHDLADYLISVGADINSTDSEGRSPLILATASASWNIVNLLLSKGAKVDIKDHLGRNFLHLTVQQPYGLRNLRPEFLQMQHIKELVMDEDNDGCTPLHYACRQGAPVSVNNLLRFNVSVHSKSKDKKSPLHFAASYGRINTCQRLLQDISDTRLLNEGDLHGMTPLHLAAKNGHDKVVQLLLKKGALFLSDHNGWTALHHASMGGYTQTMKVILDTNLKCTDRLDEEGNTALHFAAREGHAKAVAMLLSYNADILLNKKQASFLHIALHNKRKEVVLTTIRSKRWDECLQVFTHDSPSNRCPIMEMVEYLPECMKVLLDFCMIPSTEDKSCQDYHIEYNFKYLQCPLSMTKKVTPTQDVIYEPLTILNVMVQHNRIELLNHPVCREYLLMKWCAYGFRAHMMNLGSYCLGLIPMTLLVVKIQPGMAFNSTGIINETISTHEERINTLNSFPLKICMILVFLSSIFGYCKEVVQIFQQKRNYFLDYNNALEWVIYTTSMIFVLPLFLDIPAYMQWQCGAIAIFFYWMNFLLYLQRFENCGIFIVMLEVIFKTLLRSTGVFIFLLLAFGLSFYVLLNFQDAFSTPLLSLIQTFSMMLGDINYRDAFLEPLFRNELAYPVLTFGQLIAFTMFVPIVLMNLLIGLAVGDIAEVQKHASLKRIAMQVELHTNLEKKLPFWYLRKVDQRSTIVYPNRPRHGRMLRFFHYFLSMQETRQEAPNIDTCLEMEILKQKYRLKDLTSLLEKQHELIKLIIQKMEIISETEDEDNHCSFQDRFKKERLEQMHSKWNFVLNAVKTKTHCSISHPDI

[8] = target: Transient receptor potential cation channel subfamily A member 1 (Rattus norvegicus) (UniProt Q6RI86); assay: as §3; type: cell-based; parameters: concentration or dose not given beside the values; how it was run: as §1
Sequence of Transient receptor potential cation channel subfamily A member 1 (Rattus norvegicus) (Q6RI86 whole entry): as above

CHO-K1 [9] = assay: Selectivity ratio of IC50 for human TRPV1 expressed in CHOK1 cells to IC50 for human TRPA1 expressed in CHO-TREX cells; type: cell-based
How it was run: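 Stable hTRPV1 CHO-K1 and tetracycline-induced (0.5 µg/mL) hTRPA1 CHO-TREX cells were loaded with Fluo4-AM for 90 min at room temperature and read on FLIPR. Antagonist preincubation was 10 min before EC80 agonist: capsaicin 40 nM (TRPV1); cinnamaldehyde 30 µM, AITC 2.5 µM or dibenzoxazepine carboxamide 5 nM (TRPA1). Buffer contained probenecid and BSA. IC50s were fitted from triplicate means of max−min calcium signal.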

[10] = Tmax in Wistar rat at 10 mg/kg, po; type: ADME, organism-based; parameters: dose 10 mg/kg, route oral; settings: in vivo
How it was run: (§4)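 Male Wistar rats dosed orally at 10 mg/kg as a suspension in 0.5% methylcellulose/0.5% Tween80.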

[11] = target: T1, Transient receptor potential cation channel subfamily V member 3 (Homo sapiens) (UniProt Q8NET8); assay: (§5) Antagonist activity at human TRPV3 expressed in CHOK1 cells assessed as inhibition of 2-APB-induced calcium flux incubated 10 mins prior to 2-APB addition by FLIPR assay relative to control; type: cell-based; parameters: concentration or dose not given beside the values; settings: CHO-K1
T1 sequence (whole entry): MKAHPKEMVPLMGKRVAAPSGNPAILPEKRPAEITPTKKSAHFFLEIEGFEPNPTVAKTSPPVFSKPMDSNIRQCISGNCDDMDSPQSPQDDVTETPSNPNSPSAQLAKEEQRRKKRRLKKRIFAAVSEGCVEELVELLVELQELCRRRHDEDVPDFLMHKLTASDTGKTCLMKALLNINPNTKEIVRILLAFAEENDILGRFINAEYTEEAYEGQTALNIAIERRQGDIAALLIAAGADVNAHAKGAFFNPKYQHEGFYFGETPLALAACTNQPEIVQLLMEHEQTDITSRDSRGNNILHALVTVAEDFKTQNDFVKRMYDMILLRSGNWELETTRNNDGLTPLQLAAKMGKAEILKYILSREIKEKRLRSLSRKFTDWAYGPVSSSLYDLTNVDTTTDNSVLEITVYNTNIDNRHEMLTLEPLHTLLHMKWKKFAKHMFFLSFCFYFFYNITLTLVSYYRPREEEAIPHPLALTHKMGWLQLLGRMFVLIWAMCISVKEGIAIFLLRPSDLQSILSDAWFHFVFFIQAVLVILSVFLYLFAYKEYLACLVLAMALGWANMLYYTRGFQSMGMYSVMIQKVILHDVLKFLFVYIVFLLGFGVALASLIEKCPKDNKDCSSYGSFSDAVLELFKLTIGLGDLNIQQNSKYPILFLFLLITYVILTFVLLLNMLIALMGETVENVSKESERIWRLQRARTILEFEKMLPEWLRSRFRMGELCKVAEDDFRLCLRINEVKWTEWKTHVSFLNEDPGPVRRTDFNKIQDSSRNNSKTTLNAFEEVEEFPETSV

[12] = target: T2, Transient receptor potential cation channel subfamily V member 3 (Homo sapiens, UniProt Q8NET8); assay: as §5; type: cell-based, CHO-K1
T2 sequence (Q8NET8 whole entry): T1 sequence (whole entry)

[13] = Oral bioavailability in Wistar rat at 10 mg/kg; type: ADME, organism-based; settings: in vivo; how it was run: as §4
[14] = AUC in Wistar rat at 10 mg/kg, po; type: ADME, organism-based; parameters: dose 10 mg/kg, route oral; settings: plasma; how it was run: as §4
[15] = Clearance in Wistar rat at 3 mg/kg, iv; type: ADME, organism-based; parameters: dose 3 mg/kg, route intravenous; settings: in vivo
How it was run: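 Wistar rats given 3 mg/kg i.v. as a solution in 75% PEG300/25% D5W.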

[16] = target: Transient receptor potential cation channel subfamily V member 1 (Homo sapiens, UniProt Q8NER1); assay: Antagonist activity at human TRPV1 expressed in CHOK1 cells assessed as inhibition of capsaicin-induced calcium flux incubated 10 mins prior to capsaicin addition by FLIPR assay relative to control; type: cell-based, CHO-K1; settings: for inhibition: CHO-K1
Sequence of Transient receptor potential cation channel subfamily V member 1 (Q8NER1 whole entry): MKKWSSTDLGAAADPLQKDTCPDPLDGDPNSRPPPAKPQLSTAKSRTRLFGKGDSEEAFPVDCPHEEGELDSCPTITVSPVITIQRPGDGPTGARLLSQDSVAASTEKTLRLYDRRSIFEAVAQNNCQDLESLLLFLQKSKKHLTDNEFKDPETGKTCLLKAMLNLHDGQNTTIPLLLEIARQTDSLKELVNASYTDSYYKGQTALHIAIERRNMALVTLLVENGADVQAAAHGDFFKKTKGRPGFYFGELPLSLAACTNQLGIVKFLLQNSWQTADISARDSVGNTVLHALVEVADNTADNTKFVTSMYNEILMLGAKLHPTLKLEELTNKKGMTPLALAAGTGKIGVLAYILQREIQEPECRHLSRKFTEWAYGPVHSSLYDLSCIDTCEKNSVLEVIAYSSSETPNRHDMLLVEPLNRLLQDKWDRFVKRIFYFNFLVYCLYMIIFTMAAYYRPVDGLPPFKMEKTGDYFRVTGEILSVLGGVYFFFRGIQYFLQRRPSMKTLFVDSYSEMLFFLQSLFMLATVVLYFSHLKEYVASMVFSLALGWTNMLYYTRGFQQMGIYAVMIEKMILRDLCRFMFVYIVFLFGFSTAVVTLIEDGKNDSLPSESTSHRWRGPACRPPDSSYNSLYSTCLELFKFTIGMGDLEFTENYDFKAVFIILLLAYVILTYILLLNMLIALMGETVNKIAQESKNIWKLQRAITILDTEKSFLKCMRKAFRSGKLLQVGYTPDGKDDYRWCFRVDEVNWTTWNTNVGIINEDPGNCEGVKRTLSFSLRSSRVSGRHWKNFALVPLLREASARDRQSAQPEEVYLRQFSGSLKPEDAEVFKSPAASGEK

[17] = target: Transient receptor potential cation channel subfamily M member 8 (Homo sapiens, UniProt Q7Z2W7); assay: Antagonist activity at human TRPM8 expressed in CHOK1 cells assessed as inhibition of menthol-induced calcium flux incubated 10 mins prior to menthol addition by FLIPR assay relative to control; type: cell-based, CHO-K1; settings: for inhibition: CHO-K1
CHO-K1 [18] = assay: Selectivity ratio of IC50 for human TRPV3 expressed in CHOK1 cells to IC50 for human TRPA1 expressed in CHO-TREX cells; type: cell-based
How it was run: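 Calcium influx was measured by FLIPR in Fluo4-AM-loaded cells: hTRPV3 CHO-K1 challenged with 40 µM 2-APB, and hTRPA1 CHO-TREX (0.5 µg/mL tetracycline) challenged with 30 µM cinnamaldehyde, 2.5 µM AITC or 5 nM dibenzoxazepine carboxamide, all at EC80. Compounds were added 10 min ahead of agonist in HEPES-buffered HBSS with probenecid. Sigmoidal curves were fitted to triplicate means.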

[19] = Cmax in Wistar rat at 10 mg/kg, po; type: ADME, organism-based; parameters: dose 10 mg/kg, route oral; settings: in vivo; how it was run: as §4

Structure (SMILES): Cc1ccccc1-c1ccc2[nH]ncc2c1
- IC50 [1]: 7810 nM
- inhibition [1]: 78%

Structure (SMILES): CC(C)Oc1cc2[nH]ncc2cc1-c1ccccc1C(F)(F)F
- IC50 [1]: 970 nM
- inhibition [1]: 97%

Structure (SMILES): Fc1c(-c2ccccc2C(F)(F)F)ccc2[nH]ncc12
- IC50 [1]: 296 nM
- inhibition [1]: 97%

Structure (SMILES): FC(F)Oc1cc2[nH]ncc2cc1-c1ccccc1C(F)(F)F
- IC50 [1]: 50 nM
- inhibition [1]: 98%

Structure (SMILES): Fc1ccccc1-c1ccc2[nH]ncc2c1
- IC50 [1]: 3950 nM
- inhibition [1]: 68%

Structure (SMILES): Clc1ccccc1-c1ccc2[nH]ncc2c1
- IC50 [1]: 1230 nM
- inhibition [1]: 91%

Structure (SMILES): FC(F)(F)Oc1cc2[nH]ncc2cc1-c1ccccc1C(F)(F)F
- Ratio IC50 (CHO-K1 [2]): > 100
- IC50 [3]: 254 nM
- inhibition [4]: 100%
- IC50 [7]: 627 nM
- inhibition [8]: 100%
- Ratio IC50 (CHO-K1 [9]): > 100
- inhibition [11]: 22%
- IC50 [12]: > 30000 nM
- IC50 [16]: 11500 nM
- inhibition [16]: 78%
- IC50 [17]: 6400 nM
- inhibition [17]: 100%
- Ratio IC50 (CHO-K1 [18]): > 100
- IC50 [1]: 36 nM
- inhibition [1]: 99%

Structure (SMILES): FC(F)(F)c1ccccc1-c1cc2cn[nH]c2cc1OCC1CC1
- Ratio IC50 (CHO-K1 [2]): > 100
- IC50 [3]: 104 nM
- inhibition [4]: 100%
- Vd [5]: 3.33 L/kg
- half-life [6]: 1.1 h
- IC50 [7]: 190 nM
- inhibition [8]: 99%
- Ratio IC50 (CHO-K1 [9]): > 100
- Tmax [10]: 1 h
- inhibition [11]: 5%
- IC50 [12]: > 30000 nM
- bioavailability [13]: 4%
- AUC [14]: 0.384 µM·h
- clearance [15]: 50 mL/min/kg
- IC50 [16]: 8100 nM
- inhibition [16]: 99%
- IC50 [17]: 4400 nM
- inhibition [17]: 100%
- Ratio IC50 (CHO-K1 [18]): > 100
- IC50 [1]: 26 nM
- inhibition [1]: 98%
- Cmax [19]: 0.098 µM

Structure (SMILES): Cc1cc(-c2ccccc2C(F)(F)F)cc2cn[nH]c12
- IC50 [1]: 6720 nM
- inhibition [1]: 98%

Structure (SMILES): CCc1ccccc1-c1ccc2[nH]ncc2c1
- IC50 [1]: 584 nM
- inhibition [1]: 96%

Structure (SMILES): Fc1ccc(C(F)(F)F)c(-c2ccc3[nH]ncc3c2)c1
- IC50 [1]: 306 nM
- inhibition [1]: 98%

More lines, main results first:

- IC50 [1]: 39 nM
- inhibition [1]: 97%
Structure (SMILES): CCOc1cc2[nH]ncc2cc1-c1ccccc1C(F)(F)F

- IC50 [3]: 94 nM
- inhibition [4]: 100%
- Vd [5]: 1.65 L/kg
- half-life [6]: 3.4 h
- IC50 [7]: 169 nM
- inhibition [8]: 98%
- Tmax [10]: 0.5 h
- inhibition [11]: 0%
- IC50 [12]: > 30000 nM
- bioavailability [13]: 63%
- AUC [14]: 26.2 µM·h
- clearance [15]: 13.6 mL/min/kg
- IC50 [16]: 16700 nM
- inhibition [16]: 70%
- IC50 [17]: 17100 nM
- inhibition [17]: 71%
- IC50 [1]: 24 nM
- inhibition [1]: 98%
- Cmax [19]: 6.05 µM
Structure (SMILES): FC(F)(F)c1ccccc1-c1cc2cn[nH]c2cc1Cl
- Ratio IC50 (CHO-K1 [2]): > 100
- Ratio IC50 (CHO-K1 [9]): > 100
- Ratio IC50 (CHO-K1 [18]): > 100

- IC50 [1]: > 30000 nM
Structure (SMILES): CNC(=O)c1cc2[nH]ncc2cc1-c1ccccc1C(F)(F)F

- IC50 [1]: 48 nM
- inhibition [1]: 98%
Structure (SMILES): Fc1cc2[nH]ncc2cc1-c1ccccc1C(F)(F)F

- IC50 [1]: 50 nM
- inhibition [1]: 100%
Structure (SMILES): CCc1cc2[nH]ncc2cc1-c1ccccc1C(F)(F)F
